{"data": "Assay results gathered from unrelated publications", "target": "Receptor tyrosine-protein kinase erbB-2 (ERBB2, Homo sapiens, UniProt P04626)", "note": "Each line is one published result; the experiments were not run side by side."}
{"Structure (SMILES)": "Cc1cnc(NC2CCOCC2)nc1-n1cnc(C(=O)NC(CN)c2cc(F)cc(Cl)c2)c1 (stereo not shown)", "observed": "enzyme activity", "action": "inhibitor", "method": "radiometric", "concentration": "1 µM", "quantity": "remaining activity", "value": "100%"}
{"Structure (SMILES)": "Cc1ccc(C(=O)Nc2ccc(CN3CCN(C)CC3)c(C(F)(F)F)c2)cc1C#Cc1cnc2cccnn12", "observed": "enzyme activity", "action": "inhibitor", "concentration": "23.5 nM", "quantity": "remaining activity", "value": "44%"}
{"Structure (SMILES)": "CC(C)(C)c1nc(-c2cccc(NS(=O)(=O)c3c(F)cccc3F)c2F)c(-c2ccnc(N)n2)s1", "observed": "enzyme activity", "action": "inhibitor", "method": "radiometric", "concentration": "1 µM", "quantity": "remaining activity", "value": "96%"}
{"Structure (SMILES)": "COc1cc2ncnc(Nc3ccc(Oc4ccccc4)cc3C)c2cc1OC", "observed": "enzyme activity", "action": "inhibitor", "concentration": "1 µM", "quantity": "inhibition", "value": "55%"}
{"Structure (SMILES)": "COc1cccc2c(NCc3ccccc3)nc(-n3c(N)nc4ccccc43)nc12", "observed": "target engagement in cells", "action": "inhibitor", "method": "chemoproteomics", "concentration": "20 mM", "quantity": "inhibition", "value": "32.6%"}
{"Structure (SMILES)": "O=C(NS(=O)(=O)c1ccc(NCC2CCOCC2)c([N+](=O)[O-])c1)c1ccc(N2CCN(Cc3ccc(C(F)(F)F)cc3-c3ccc(Cl)cc3)CC2)cc1Oc1cnc2[nH]ccc2c1", "observed": "cell-free assay", "method": "competition with immobilised ligand", "concentration": "1 µM", "quantity": "remaining binding", "value": "100%"}
{"Structure (SMILES)": "COc1cc(Cl)c(C(=O)N[C@@H](CN[C@H]2CC[C@@H](N)CC2)Cc2ccc(C#N)cc2)cc1-c1ccc(CN[C@H](C)c2ccc(C)cc2)o1", "observed": "enzyme activity", "action": "inhibitor", "concentration": "1 µM", "quantity": "remaining activity", "value": "91%"}
{"Structure (SMILES)": "Cc1noc([C@H]2C[C@@H](c3ccc(C(F)(F)F)cc3)CN(C(=O)N3CCS(=O)(=O)C3)C2)n1", "observed": "cell-free assay", "method": "competition with immobilised ligand", "concentration": "1 µM", "quantity": "remaining binding", "value": "100%"}
{"Structure (SMILES)": "Cc1ccc(NC(=O)c2ccc(C)c(C(F)(F)F)c2)cc1C#Cc1nn(C2CCC(O)CC2)c2ncnc(N)c12 (stereo not shown)", "observed": "cell-free assay", "concentration": "10 µM", "quantity": "remaining signal", "value": "4%"}
{"Structure (SMILES)": "NS(=O)(=O)c1cc(NC(=O)C2(c3ccccc3Cl)CC2)ccc1Oc1cccc(Cl)c1", "observed": "cell-free assay", "method": "competition with immobilised ligand", "concentration": "1 µM", "quantity": "remaining binding", "value": "49%"}
{"Structure (SMILES)": "N#CCCc1ccc2c(c1)-c1[nH]c3ccc([N+](=O)[O-])cc3c1CC(=O)N2", "observed": "cell-free assay", "concentration": "0.5 µM", "quantity": "remaining signal", "value": "98.6%"}
{"Structure (SMILES)": "O=C(Nc1cnn(-c2csc(C(=O)NC3COC3)c2)c1)Nc1c(F)cccc1Cl", "observed": "enzyme activity", "action": "inhibitor", "concentration": "5 µM", "quantity": "remaining activity", "value": "97%"}
{"Structure (SMILES)": "COc1cc2c(N3CCN(C(=O)Nc4ccc(OC(C)C)cc4)CC3)ncnc2cc1OCCCN1CCCCC1", "observed": "cell-free assay", "concentration": "0.5 µM", "quantity": "remaining signal", "value": "104%"}
{"Structure (SMILES)": "C[C@H](c1ccnc(Nc2nc3ccc(-c4cc(N(C)C)ncn4)cc3[nH]2)c1)N1CCN(C(=O)CC(F)(F)F)CC1", "observed": "cell-free assay", "method": "competition with immobilised ligand", "concentration": "0.1 µM", "quantity": "remaining binding", "value": "100%"}
{"Structure (SMILES)": "Nc1ncnc2occ(-c3ccc(NC(=O)Nc4cc(C(F)(F)F)ccc4F)cc3)c12", "observed": "cell-free assay", "action": "inhibitor", "concentration": "20 µM", "quantity": "remaining signal", "value": "0%"}
{"Structure (SMILES)": "CS(=O)(=O)Nc1cccc(-c2csc(NC(=O)CSc3nc4nccnc4c(=O)n3CCc3ccccc3)n2)c1", "observed": "enzyme activity", "action": "inhibitor", "concentration": "10 µM", "quantity": "inhibition", "value": "-12%"}
{"Structure (SMILES)": "C[C@@]1(Cc2ccc(C#N)cc2)C(=O)N(c2cc(Cl)cc(Cl)c2)c2ncc(C(=O)NC3(c4nc(C5CCC5)no4)CC3)n21", "observed": "cell-free assay", "method": "competition with immobilised ligand", "concentration": "1 µM", "quantity": "remaining binding", "value": "100%"}
{"Structure (SMILES)": "Clc1ccc(Nc2nnc(Cc3ccncc3)c3ccccc23)cc1", "observed": "cell-free assay", "concentration": "0.5 µM", "quantity": "remaining signal", "value": "101%"}
{"Structure (SMILES)": "N#Cc1ccc(Nc2ccc3[nH]c(=O)[nH]c3c2)c(Cl)c1", "observed": "cell-free assay", "method": "competition with immobilised ligand", "concentration": "1 µM", "quantity": "remaining binding", "value": "100%"}
{"Structure (SMILES)": "O=C1Nc2ccc(Cl)cc2C1=Cc1cc(Cl)c(O)c(Cl)c1", "observed": "cell-free assay", "concentration": "0.5 µM", "quantity": "remaining signal", "value": "107%"}
{"Structure (SMILES)": "COc1ccc2c(c1)O[C@@H](c1ccc(OC)c(OC)c1)C[C@H]2NC(=O)C1(c2ccc3c(c2)OC(F)(F)O3)CC1", "observed": "cell-free assay", "method": "competition with immobilised ligand", "concentration": "1 µM", "quantity": "remaining binding", "value": "75%"}
{"Structure (SMILES)": "Nc1nc(Nc2ccc(S(N)(=O)=O)cc2)nn1C(=O)c1c(F)cccc1F", "observed": "cell-free assay", "concentration": "0.5 µM", "quantity": "remaining signal", "value": "91.1%"}
{"Structure (SMILES)": "Cc1ccc(C(=O)NCc2ccsc2)cc1C#Cc1cn(C(C)C)c2ncnc(N)c12", "observed": "enzyme activity", "action": "inhibitor", "concentration": "1 µM", "quantity": "activity vs control", "value": "66%"}
{"Structure (SMILES)": "CC#CC(=O)Nc1cc2c(Nc3ccc(F)c(Cl)c3)ncnc2cn1", "observed": "cell-free assay", "concentration": "0.5 µM", "quantity": "remaining signal", "value": "2.36%"}
{"Structure (SMILES)": "CCCOc1ccc([C@H]2[C@H](C(=O)O)[C@@H](c3ccc4c(c3)OCO4)CN2CC(=O)Nc2c(CC)cccc2CC)cc1", "observed": "cell-free assay", "method": "competition with immobilised ligand", "concentration": "1 µM", "quantity": "remaining binding", "value": "79%"}
